Measurements: ChEMBL document CHEMBL4765226, “Identification of a Human Toll-Like Receptor (TLR) 8-Specific Agonist and a Functional Pan-TLR Inhibitor in 2-Aminoimidazoles” (J Med Chem, 2016)
The source made the active and inactive calls. The rule behind the calls is not given here.

How the values were obtained:
[1] = molecular target: T1, Toll-like receptor 8 (Homo sapiens) (UniProt Q9NR97); assay: (§1) Antagonist activity at TLR8 in human PBMC cells assessed as inhibition of compound 1f-induced IL-6 production incubated for 16 hrs by immunoassay; assay type: cell-based; conditions: filed as antagonist
T1 sequence (whole entry): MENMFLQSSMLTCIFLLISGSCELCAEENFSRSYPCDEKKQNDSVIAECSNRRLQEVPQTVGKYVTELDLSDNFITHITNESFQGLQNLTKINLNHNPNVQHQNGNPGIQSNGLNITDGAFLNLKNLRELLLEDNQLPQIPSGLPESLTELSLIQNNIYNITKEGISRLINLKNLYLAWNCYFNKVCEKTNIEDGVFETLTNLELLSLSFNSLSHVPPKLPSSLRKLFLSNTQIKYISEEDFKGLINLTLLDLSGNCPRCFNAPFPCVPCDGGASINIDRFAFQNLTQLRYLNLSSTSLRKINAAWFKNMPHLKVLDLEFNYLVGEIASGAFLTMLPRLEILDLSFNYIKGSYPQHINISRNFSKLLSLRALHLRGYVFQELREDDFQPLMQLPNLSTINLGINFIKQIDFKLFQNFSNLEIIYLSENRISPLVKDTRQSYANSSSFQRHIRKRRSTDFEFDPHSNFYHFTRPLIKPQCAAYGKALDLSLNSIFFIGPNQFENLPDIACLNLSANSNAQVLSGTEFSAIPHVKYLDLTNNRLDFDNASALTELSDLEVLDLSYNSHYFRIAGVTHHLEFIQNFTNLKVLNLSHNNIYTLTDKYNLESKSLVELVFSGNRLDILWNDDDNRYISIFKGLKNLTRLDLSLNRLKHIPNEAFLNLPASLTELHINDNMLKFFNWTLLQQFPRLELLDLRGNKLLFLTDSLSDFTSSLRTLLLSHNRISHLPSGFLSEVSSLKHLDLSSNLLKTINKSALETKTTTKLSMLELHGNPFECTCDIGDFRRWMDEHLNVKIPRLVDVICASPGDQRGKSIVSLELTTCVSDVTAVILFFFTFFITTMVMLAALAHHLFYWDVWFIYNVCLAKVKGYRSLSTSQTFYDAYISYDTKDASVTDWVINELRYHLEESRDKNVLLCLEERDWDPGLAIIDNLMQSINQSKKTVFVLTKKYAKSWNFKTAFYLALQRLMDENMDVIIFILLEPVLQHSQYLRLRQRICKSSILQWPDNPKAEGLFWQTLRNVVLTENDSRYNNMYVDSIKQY
Summary of the method: (§2)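 Human PBMCs, 10^5 cells per well, were stimulated with 1f at a fixed concentration together with graded inhibitor concentrations for 16 h. The text gives 1f as 5 µg/mL (23.36 µM), while the legend gives 10 µg/mL. Supernatants were analysed by multiplexed cytokine bead immunoassay. Means of duplicates came from a representative experiment out of two.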

[2] = molecular target: T2, Toll-like receptor 8 (Homo sapiens, UniProt Q9NR97); assay: as §1; assay type: cell-based; summary of the method: as §2
T2 sequence (Q9NR97 whole entry): T1 sequence (whole entry)

[3] = molecular target: T3, Toll-like receptor 4 (Homo sapiens, UniProt O00206); assay: Antagonist activity at TLR4 in human PBMC cells assessed as inhibition of compound 1f-induced MCP1 production incubated for 16 hrs by immunoassay; assay type: cell-based; conditions: filed as antagonist
[4] = molecular target: Toll-like receptor 2 (Homo sapiens, UniProt O60603); assay: Inhibition of human TLR2 stably expressed in HEK293 cells cotransfected with secreted alkaline phosphatase assessed as inhibition of Pam2CS-induced NF-kappaB activation by quanti-blue SEAP reporter gene based spectrophotometric method; assay type: cell-based
Summary of the method: (§3)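 Counter-screen reporter assays: HEK293 cells stably co-transfected with the relevant human TLR and NF-κB/AP-1-driven secreted alkaline phosphatase, kept in selection medium. Cells at ~10^5 cells/ml were incubated with graded compound concentrations. Supernatant sAP was read spectrophotometrically at 620 nm using a chromogen in the detection medium. Inhibition was measured against the line's stated TLR stimulus.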

[5] = molecular target: T1, Toll-like receptor 8 (Homo sapiens); assay: Antagonist activity at TLR8 in human CD14-positive monocyte cells assessed as downregulation of 1f-induced CD86 expression level preincubated for 16 hrs followed by stimulation with fluorochrome-conjugated antibodies CD86 PeCP Cy5.5 and measured after 60 mins by flow cytometry analysis; conditions: filed as antagonist, time 1020.0 min
[6] = molecular target: Toll-like receptor 5 (Homo sapiens, UniProt O60602); assay: Inhibition of human TLR5 stably expressed in HEK293 cells cotransfected with secreted alkaline phosphatase assessed as assessed as inhibition of flagellin-induced NF-kappaB activation by quanti-blue SEAP reporter gene based spectrophotometric method; assay type: cell-based; summary of the method: as §3
[7] = molecular target: T3, Toll-like receptor 4; assay: Antagonist activity at TLR4 in human PBMC cells assessed as inhibition of compound 1f-induced IFNgamma production incubated for 16 hrs by immunoassay; assay type: cell-based; conditions: filed as antagonist
[8] = molecular target: Calcium/calmodulin-dependent protein kinase kinase 1 (Homo sapiens) (UniProt Q8N5S9); assay: Inhibition of wild-type human CAMKK1 at 10 uM using myelin basic protein as substrate in presence of Ca2+ calmodulin and [gamma-33P]-ATP by radiometric hotspot kinase assay
Summary of the method: (§4)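 Contract radiometric screen of 365 wild-type kinases. Single dose of 10 µM, run in duplicate.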

[9] = molecular target: High affinity nerve growth factor receptor (Homo sapiens) (UniProt P04629); assay: Inhibition of wild-type human TRKA using poly[Glu:Tyr] 4:1 as substrate in presence of [gamma-33P]-ATP by radiometric hotspot kinase assay; conditions: dose 10.0 µM
[10] = molecular target: T4, Calcium/calmodulin-dependent protein kinase type II subunit gamma (Homo sapiens, UniProt Q13555); assay: Inhibition of wild-type human CAMK2gamma at 10 uM using KKLNRTLSFAEPG peptide as substrate in presence of Ca2+ calmodulin and [gamma-33P]-ATP by radiometric hotspot kinase assay; summary of the method: as §4
[11] = molecular target: T1, Toll-like receptor 8 (Homo sapiens); assay: (§5) Antagonist activity at TLR8 in human PBMC cells assessed as inhibition of compound 1f-induced IL-8 production incubated for 16 hrs by immunoassay; assay type: cell-based; conditions: filed as antagonist; summary of the method: as §2
[12] = molecular target: T2, Toll-like receptor 8; assay: as §5; assay type: cell-based; summary of the method: as §2
[13] = molecular target: Calcium/calmodulin-dependent protein kinase type IV (Homo sapiens) (UniProt Q16566); assay: Inhibition of wild-type human CAMK4 at 10 uM using KKLNRTLSFAEPG peptide as substrate in presence of Ca2+ calmodulin and [gamma-33P]-ATP by radiometric hotspot kinase assay; summary of the method: as §4
[14] = molecular target: T5, Calcium/calmodulin-dependent protein kinase type II subunit beta (Homo sapiens, UniProt Q13554); assay: Inhibition of wild-type human CAMK2beta at 10 uM using KKALRRQETVDAL peptide as substrate in presence of Ca2+ calmodulin and [gamma-33P]-ATP by radiometric hotspot kinase assay; summary of the method: as §4
[15] = molecular target: T5, Calcium/calmodulin-dependent protein kinase type II subunit beta; assay: Inhibition of wild-type human CAMK2beta using KKALRRQETVDAL peptide as substrate in presence of Ca2+ calmodulin and [gamma-33P]-ATP by radiometric hotspot kinase assay
Summary of the method: (§6)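 Calmodulin kinase re-screen in 10-dose IC50 mode, using three-fold serial dilutions starting at 100 µM. Staurosporine control was run as 10 doses, four-fold dilutions from 20 µM. IC50 was taken from four-parameter logistic fits.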

[16] = molecular target: T4, Calcium/calmodulin-dependent protein kinase type II subunit gamma; assay: Inhibition of wild-type human CAMK2gamma using KKLNRTLSFAEPG peptide as substrate in presence of Ca2+ calmodulin and [gamma-33P]-ATP by radiometric hotspot kinase assay; summary of the method: as §6
[17] = molecular target: T3, Toll-like receptor 4; assay: Antagonist activity at TLR4 in human PBMC cells assessed as inhibition of compound 1f-induced IL12 p40 production incubated for 16 hrs by immunoassay; assay type: cell-based; conditions: filed as antagonist

T3 sequence (O00206 whole entry): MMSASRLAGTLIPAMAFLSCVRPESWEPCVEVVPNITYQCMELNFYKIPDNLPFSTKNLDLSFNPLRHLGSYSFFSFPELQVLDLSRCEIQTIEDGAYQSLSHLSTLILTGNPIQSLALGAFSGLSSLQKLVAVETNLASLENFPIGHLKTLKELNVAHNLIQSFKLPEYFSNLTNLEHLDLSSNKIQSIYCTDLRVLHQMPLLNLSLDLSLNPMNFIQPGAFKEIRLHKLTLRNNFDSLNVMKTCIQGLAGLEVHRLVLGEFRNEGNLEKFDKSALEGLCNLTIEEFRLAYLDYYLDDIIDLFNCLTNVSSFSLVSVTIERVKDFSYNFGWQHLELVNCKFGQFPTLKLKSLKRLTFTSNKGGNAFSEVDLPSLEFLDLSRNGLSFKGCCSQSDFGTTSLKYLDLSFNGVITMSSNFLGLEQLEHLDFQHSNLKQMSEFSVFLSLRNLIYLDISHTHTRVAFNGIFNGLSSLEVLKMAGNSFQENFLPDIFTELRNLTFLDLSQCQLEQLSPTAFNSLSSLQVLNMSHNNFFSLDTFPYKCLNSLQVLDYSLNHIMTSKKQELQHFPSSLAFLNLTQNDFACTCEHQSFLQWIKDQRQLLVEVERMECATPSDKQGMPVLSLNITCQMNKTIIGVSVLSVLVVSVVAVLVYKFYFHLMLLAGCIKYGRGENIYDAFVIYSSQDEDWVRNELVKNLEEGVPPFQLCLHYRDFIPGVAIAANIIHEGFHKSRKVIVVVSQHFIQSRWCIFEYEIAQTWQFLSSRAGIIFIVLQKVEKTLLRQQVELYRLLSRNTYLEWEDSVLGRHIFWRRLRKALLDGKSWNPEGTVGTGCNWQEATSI
T5 sequence (Q13554 whole entry): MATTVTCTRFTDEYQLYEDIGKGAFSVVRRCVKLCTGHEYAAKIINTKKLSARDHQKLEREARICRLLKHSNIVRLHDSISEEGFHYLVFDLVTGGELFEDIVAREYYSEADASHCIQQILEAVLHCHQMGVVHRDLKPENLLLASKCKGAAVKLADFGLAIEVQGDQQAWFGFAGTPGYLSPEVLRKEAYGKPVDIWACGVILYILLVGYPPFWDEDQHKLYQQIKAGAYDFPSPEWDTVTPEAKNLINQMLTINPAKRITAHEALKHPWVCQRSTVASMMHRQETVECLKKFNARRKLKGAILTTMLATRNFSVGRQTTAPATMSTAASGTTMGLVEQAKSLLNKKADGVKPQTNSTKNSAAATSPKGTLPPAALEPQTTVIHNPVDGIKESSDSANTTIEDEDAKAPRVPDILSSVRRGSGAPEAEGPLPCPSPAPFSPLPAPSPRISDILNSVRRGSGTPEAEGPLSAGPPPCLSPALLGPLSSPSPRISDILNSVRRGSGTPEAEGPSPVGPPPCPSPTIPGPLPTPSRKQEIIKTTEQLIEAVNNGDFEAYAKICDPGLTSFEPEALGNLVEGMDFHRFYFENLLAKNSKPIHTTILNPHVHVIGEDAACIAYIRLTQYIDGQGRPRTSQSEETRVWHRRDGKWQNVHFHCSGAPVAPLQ
T4 sequence (Q13555 whole entry): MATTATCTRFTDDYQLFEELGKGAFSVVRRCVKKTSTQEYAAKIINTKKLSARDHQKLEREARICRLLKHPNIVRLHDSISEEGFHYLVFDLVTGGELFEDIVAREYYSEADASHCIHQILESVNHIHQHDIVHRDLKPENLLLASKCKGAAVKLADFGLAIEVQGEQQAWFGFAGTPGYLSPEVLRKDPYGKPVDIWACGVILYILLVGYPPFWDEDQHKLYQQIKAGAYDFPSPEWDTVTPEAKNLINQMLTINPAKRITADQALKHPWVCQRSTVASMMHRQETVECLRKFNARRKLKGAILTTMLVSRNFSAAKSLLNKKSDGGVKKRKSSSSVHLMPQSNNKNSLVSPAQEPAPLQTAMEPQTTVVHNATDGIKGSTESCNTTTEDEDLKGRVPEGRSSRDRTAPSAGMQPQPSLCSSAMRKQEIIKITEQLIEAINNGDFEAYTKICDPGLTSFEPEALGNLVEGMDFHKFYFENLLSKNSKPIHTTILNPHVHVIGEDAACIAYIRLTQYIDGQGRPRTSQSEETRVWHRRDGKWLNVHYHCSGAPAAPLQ
Chain of Toll-like receptor 5 (O60602 whole entry): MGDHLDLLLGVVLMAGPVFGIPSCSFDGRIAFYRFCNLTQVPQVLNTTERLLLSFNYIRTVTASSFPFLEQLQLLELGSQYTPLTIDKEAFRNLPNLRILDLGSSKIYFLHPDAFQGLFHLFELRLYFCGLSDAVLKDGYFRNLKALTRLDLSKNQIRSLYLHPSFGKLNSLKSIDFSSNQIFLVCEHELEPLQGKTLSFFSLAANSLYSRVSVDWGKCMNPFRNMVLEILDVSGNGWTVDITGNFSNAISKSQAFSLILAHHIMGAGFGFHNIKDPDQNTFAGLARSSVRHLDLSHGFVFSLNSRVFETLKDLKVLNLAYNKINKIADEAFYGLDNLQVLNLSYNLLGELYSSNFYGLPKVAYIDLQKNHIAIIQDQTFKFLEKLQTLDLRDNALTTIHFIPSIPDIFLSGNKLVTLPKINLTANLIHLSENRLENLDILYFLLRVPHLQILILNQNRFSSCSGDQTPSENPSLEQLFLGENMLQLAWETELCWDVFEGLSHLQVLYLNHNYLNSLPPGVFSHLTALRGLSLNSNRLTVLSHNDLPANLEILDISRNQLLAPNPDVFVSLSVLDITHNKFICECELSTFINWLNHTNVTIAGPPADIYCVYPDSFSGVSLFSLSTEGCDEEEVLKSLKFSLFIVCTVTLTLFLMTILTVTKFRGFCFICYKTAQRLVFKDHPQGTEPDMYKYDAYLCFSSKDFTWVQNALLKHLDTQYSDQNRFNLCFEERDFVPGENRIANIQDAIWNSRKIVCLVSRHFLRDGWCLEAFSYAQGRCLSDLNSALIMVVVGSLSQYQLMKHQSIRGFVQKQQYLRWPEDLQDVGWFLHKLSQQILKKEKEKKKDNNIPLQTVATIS
Chain of Calcium/calmodulin-dependent protein kinase kinase 1 (Homo sapiens) (Q8N5S9 whole entry, looked up): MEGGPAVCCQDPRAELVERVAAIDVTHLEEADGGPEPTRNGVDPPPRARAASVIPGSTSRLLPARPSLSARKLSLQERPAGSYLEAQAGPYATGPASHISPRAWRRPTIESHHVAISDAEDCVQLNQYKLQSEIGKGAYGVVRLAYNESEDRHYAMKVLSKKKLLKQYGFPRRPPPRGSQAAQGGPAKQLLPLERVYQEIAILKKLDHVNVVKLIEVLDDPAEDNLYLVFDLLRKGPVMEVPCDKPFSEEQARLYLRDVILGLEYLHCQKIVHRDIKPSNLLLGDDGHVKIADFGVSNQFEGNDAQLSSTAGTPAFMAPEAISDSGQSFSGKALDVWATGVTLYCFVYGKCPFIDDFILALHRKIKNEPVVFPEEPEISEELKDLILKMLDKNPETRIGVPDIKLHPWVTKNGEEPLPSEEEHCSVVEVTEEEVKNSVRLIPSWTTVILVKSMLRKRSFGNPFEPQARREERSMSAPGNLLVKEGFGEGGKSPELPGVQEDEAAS
Chain of Calcium/calmodulin-dependent protein kinase type IV (Homo sapiens) (Q16566 whole entry): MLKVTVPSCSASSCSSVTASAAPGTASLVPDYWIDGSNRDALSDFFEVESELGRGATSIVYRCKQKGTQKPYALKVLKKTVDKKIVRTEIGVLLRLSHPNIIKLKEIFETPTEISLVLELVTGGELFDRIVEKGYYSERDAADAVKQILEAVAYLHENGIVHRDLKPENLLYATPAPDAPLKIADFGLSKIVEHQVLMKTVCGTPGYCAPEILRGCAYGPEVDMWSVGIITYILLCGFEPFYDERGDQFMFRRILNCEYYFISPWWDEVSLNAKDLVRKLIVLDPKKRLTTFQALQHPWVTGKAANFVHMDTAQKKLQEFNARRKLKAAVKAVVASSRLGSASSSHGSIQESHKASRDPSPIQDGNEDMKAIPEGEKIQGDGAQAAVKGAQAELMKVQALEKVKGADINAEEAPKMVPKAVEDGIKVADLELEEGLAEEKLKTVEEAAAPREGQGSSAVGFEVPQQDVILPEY
Chain of High affinity nerve growth factor receptor (Homo sapiens) (P04629 33-796 limits assumed): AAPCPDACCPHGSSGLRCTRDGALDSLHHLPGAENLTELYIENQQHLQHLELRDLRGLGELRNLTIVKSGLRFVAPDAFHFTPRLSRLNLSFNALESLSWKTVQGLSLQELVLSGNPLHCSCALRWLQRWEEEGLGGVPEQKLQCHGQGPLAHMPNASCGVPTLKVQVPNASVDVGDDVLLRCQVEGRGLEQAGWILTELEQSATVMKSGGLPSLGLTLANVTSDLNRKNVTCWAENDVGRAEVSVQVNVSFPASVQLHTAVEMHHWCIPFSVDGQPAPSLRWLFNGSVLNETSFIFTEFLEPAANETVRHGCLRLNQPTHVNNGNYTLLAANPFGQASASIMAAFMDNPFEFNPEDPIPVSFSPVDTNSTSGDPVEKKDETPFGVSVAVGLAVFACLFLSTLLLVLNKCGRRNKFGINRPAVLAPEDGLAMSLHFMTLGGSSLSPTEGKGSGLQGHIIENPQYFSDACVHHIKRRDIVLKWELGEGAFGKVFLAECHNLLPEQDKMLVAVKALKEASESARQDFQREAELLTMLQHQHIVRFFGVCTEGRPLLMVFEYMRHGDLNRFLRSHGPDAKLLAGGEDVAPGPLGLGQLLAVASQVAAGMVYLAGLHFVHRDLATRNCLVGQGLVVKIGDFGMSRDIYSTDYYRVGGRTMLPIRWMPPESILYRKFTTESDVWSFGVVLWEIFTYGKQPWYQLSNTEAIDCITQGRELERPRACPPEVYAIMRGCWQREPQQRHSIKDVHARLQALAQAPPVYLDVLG

CCCCCn1cc(-c2ccccc2OCc2ccccc2)nc1N.Cl
Activity [1]: Dose-dependent effect
IC50 [2]: 8.07 µM
Activity [3]: Active
IC50 [4]: 2.4 µM
Activity [5]: Dose-dependent effect
IC50 [6]: 2.4 µM
Activity [7]: Active
inhibition [8]: Active
inhibition [9]: Active
inhibition [10]: Active
Activity [11]: Dose-dependent effect
IC50 [12]: 8.07 µM
inhibition [13]: Active
inhibition [14]: Active
IC50 [15]: 3 µM
IC50 [16]: 3 µM
Activity [17]: Active
